Source: ChEMBL document CHEMBL1157684, “2-Thienyl-4-furyl-6-aryl pyridine derivatives: synthesis, topoisomerase I and II inhibitory activity, cytotoxicity, and structure-activity relationship study” (Bioorg Med Chem, 2010)
Where a name gives a salt, the structure may show the parent alone. Active and inactive are the calls of the source. The calls are words filed in the database; no cut-off is given here.

Assays:
[1] = target: T1, DNA topoisomerase 1 (Homo sapiens) (UniProt P11387); test: Inhibition of human recombinant DNA topoisomerase 1-mediated relaxation of supercoiled pBR322 DNA at 20 uM after 30 mins by agarose gel electrophoresis
T1 sequence (whole entry): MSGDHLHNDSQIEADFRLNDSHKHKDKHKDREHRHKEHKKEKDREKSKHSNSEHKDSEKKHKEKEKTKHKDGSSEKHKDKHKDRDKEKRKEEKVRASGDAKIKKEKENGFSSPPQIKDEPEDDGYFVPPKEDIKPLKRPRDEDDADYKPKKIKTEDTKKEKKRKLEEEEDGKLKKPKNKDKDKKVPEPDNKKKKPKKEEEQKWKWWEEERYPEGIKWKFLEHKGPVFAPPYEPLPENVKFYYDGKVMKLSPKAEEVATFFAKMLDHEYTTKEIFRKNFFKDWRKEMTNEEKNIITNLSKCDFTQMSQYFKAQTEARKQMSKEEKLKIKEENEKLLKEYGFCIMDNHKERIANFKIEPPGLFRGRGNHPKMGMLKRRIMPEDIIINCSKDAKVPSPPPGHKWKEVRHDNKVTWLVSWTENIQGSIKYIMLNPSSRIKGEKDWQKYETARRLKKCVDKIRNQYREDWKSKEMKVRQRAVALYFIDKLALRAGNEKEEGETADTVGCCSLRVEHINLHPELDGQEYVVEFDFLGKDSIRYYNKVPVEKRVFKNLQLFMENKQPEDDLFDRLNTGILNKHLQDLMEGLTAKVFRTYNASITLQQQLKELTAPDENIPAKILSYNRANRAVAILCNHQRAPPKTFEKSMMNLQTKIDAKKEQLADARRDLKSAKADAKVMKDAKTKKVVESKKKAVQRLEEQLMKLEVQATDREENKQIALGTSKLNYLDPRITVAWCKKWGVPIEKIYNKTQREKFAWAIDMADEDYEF
Procedure, shortened: (§1)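 Recombinant human topo I (0.4 units) with 100 ng supercoiled pBR322, 30 min at 37 °C in 10 mM Tris–HCl pH 7.9, 150 mM NaCl, 0.1% BSA, 1 mM spermidine, 5% glycerol. Compounds from 20 mM DMSO stock. Products run on 1% agarose in TAE, 15 V for 7 h, ethidium-stained, bands quantified under UV.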

HeLa = test: Cytotoxicity against human HeLa cells after 4 days by ELISA reader assay; type: functional, cell-based; conditions: 96 h
Procedure, shortened: (§2)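 Cells grown per supplier, seeded at 2–4 × 10⁴ per well, left overnight in medium with 10% FBS at 37 °C under 5% CO₂, then exposed to compounds. WST (cell counting kit-8) reagent added for a further 4 h, absorbance read at 450 nm. IC50 from four-parameter logistic fit; mean ± S.D. of three experiments, each in triplicate.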

[2] = target: T1, DNA topoisomerase 1 (Homo sapiens); test: Inhibition of human recombinant DNA topoisomerase 1-mediated relaxation of supercoiled pBR322 DNA at 100 uM after 30 mins by agarose gel electrophoresis; procedure, shortened: as §1
K562 = test: Cytotoxicity against human K562 cells after 4 days by ELISA reader assay; type: functional, cell-based; conditions: K562, 96 h; procedure, shortened: as §2
MCF7 = test: Cytotoxicity against human MCF7 cells after 4 days by ELISA reader assay; type: functional, cell-based; conditions: MCF7, 96 h; procedure, shortened: as §2
[3] = target: DNA topoisomerase 2-alpha (Homo sapiens) (UniProt P11388); test: Inhibition of human DNA topoisomerase 2alpha-mediated relaxation of supercoiled pBR322 DNA at 100 uM after 30 mins by agarose gel electrophoresis
Procedure, shortened: (§3)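 Human topo IIα (1 unit) with 200 ng supercoiled pBR322, 30 min at 30 °C in 10 mM Tris–HCl pH 7.9, 50 mM NaCl, 50 mM KCl, 5 mM MgCl2, 1 mM EDTA, 1 mM ATP plus BSA. Products run on 1% agarose in TAE at 25 V for 4 h, ethidium-stained, supercoiled DNA quantified under UV.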

HCT-15 = test: Cytotoxicity against human HCT15 cells after 4 days by ELISA reader assay; type: functional, cell-based; conditions: HCT-15, 96 h; procedure, shortened: as §2
DU-145 = test: Cytotoxicity against human DU145 cells after 4 days by ELISA reader assay; type: functional, cell-based; conditions: DU-145, 96 h; procedure, shortened: as §2
[4] = target: DNA topoisomerase 2-alpha (Homo sapiens) (UniProt P11388); test: Inhibition of human DNA topoisomerase 2alpha-mediated relaxation of supercoiled pBR322 DNA at 20 uM after 30 mins by agarose gel electrophoresis; procedure, shortened: as §3

DNA topoisomerase 2-alpha (Homo sapiens), sequence (P11388 whole entry): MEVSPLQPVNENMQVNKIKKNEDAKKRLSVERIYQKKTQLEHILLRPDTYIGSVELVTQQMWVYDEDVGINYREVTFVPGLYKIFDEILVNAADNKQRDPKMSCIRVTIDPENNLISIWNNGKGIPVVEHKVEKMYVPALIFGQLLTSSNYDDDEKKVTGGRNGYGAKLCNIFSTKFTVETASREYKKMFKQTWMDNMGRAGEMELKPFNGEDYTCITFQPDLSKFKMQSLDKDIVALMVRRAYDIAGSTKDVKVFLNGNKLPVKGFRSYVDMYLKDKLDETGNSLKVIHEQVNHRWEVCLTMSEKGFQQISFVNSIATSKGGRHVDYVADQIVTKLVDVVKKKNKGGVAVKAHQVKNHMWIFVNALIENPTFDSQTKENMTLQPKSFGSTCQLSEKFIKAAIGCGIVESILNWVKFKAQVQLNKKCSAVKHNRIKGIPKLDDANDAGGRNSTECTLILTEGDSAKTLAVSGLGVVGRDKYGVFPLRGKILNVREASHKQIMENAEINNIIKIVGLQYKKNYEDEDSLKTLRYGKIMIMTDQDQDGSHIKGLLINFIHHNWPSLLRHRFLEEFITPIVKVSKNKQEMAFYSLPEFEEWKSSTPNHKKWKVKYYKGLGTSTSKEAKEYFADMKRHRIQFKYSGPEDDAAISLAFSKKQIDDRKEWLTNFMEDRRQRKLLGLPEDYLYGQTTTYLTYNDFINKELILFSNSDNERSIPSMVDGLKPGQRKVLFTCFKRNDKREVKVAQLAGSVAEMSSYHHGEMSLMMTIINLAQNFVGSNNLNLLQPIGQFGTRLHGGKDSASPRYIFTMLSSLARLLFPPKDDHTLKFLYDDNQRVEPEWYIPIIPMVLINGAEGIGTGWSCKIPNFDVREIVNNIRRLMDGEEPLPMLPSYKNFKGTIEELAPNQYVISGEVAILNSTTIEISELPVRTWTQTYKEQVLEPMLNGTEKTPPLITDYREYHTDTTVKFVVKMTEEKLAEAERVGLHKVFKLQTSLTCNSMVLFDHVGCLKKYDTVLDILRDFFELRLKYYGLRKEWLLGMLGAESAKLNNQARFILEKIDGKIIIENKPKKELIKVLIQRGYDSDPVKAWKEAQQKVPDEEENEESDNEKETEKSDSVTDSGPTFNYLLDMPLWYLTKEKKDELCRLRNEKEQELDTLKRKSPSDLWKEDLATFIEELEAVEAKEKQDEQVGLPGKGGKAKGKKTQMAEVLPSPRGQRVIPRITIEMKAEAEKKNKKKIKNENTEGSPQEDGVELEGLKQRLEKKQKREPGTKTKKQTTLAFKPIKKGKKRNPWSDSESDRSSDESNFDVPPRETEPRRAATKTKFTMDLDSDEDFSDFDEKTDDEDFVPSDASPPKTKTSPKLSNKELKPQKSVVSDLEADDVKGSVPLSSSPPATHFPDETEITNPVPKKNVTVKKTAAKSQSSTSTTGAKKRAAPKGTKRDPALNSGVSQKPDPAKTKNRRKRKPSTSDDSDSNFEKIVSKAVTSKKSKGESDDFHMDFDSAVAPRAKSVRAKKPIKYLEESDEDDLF

Row | SMILES | inhibition [1] | inhibition [2] | inhibition [3] | inhibition [4] | IC50 (HeLa) | IC50 (K562) | IC50 (MCF7) | IC50 (HCT-15) | IC50 (DU-145)
1 | Clc1ccc(-c2cc(-c3ccoc3)cc(-c3ccccc3Cl)n2)s1 | inactive | 0% | 49.5% | 37.6% | 19 µM | 15.8 µM | 7.36 µM | 1.1 µM | 16.4 µM
2 | Cc1ccccc1-c1cc(-c2ccoc2)cc(-c2ccc(Cl)s2)n1 | inactive | 4.6% | 60.7% | 49.2% | 19 µM | 12.3 µM | 1.43 µM | 0.99 µM | 18.5 µM
3 | COc1cc([C@@H]2c3cc4c(cc3[C@@H](O[C@@H]3O[C@@H]5CO[C@@H](C)O[C@H]5[C@H](O)[C@H]3O)[C@H]3COC(=O)[C@H]23)OCO4)cc(OC)c1O [ETOPOSIDE] | – | – | – | 28.9% | 1.29 µM | 2.41 µM | 1.89 µM | 1.09 µM | 1.3 µM
4 | Cc1cccc(-c2cc(-c3ccoc3)cc(-c3ccc(Cl)s3)n2)c1 | inactive | 2.6% | 50.2% | 37.6% | 23.6 µM | 13.7 µM | 3.99 µM | 0.88 µM | 20.3 µM
5 | Clc1cccc(-c2cc(-c3ccc(Cl)o3)cc(-c3ccc(Cl)s3)n2)c1 | inactive | 13.3% | 53.8% | 40.7% | 25.2 µM | 19.6 µM | 15.1 µM | > 50 µM | 21.6 µM
6 | Clc1ccc(-c2cc(-c3ccoc3)cc(-c3ccc(Cl)s3)n2)cc1 | inactive | 2.3% | 62.7% | 56.9% | 16.5 µM | 19.6 µM | 2.6 µM | 0.64 µM | 29.5 µM
7 | Cc1ccc(-c2cc(-c3ccoc3)cc(-c3ccc(Cl)s3)n2)o1 | inactive | 13.2% | 60.5% | 54% | 26.5 µM | 12.7 µM | 1.9 µM | 0.79 µM | 33.4 µM
8 | Clc1ccc(-c2cc(-c3ccc(Cl)o3)cc(-c3ccc(Cl)s3)n2)cc1 | inactive | 2.2% | 59.8% | 42.7% | 25.1 µM | 19.3 µM | 12.6 µM | 25.3 µM | 23 µM
9 | Clc1ccc(-c2cc(-c3ccco3)nc(-c3ccc(Cl)s3)c2)o1 | inactive | 23.1% | 53.8% | 39.9% | > 50 µM | 22.5 µM | 16.9 µM | > 50 µM | 27.7 µM
10 | Clc1cccc(-c2cc(-c3ccoc3)cc(-c3ccc(Cl)s3)n2)c1 | inactive | 2.1% | 54% | 50.6% | 23.7 µM | 22.1 µM | 2.92 µM | 0.95 µM | 23 µM
11 | Clc1ccc(-c2cc(-c3ccoc3)cc(-c3ccccn3)n2)s1 | inactive | 3.1% | 49.6% | 38.9% | 21.6 µM | 20 µM | 3.36 µM | 1.27 µM | 20.5 µM
12 | COc1cccc2c1C(=O)c1c(O)c3c(c(O)c1C2=O)C[C@@](O)(C(=O)CO)C[C@@H]3O[C@H]1C[C@H](N)[C@H](O)[C@H](C)O1 [DOXORUBICIN HYDROCHLORIDE] | – | – | – | – | – | 2.5 µM | – | 2.12 µM | 1.5 µM
13 | Cc1ccc(-c2cc(-c3ccoc3)cc(-c3ccc(Cl)s3)n2)cc1 | inactive | 0% | 50.3% | 53.6% | 28.7 µM | 17.9 µM | 5.34 µM | 1.17 µM | 25.3 µM
14 | Clc1ccc(-c2cc(-c3ccoc3)cc(-c3ccco3)n2)s1 | inactive | 9.6% | 49.1% | 48.6% | 22.7 µM | 16.2 µM | 4.74 µM | 1.28 µM | 17.2 µM
15 | Clc1ccc(-c2cc(-c3ccco3)cc(-c3ccc(Cl)s3)n2)cc1 | 42.9% | 53.1% | 53.3% | 48.4% | 17 µM | 10.5 µM | 1.52 µM | 1.08 µM | 14.8 µM
16 | CC[C@@]1(O)C(=O)OCc2c1cc1n(c2=O)Cc2cc3ccccc3nc2-1 [CAMPTOTHECIN] | – | – | – | – | – | – | 0.06 µM | 0.76 µM | 0.66 µM

Second part, led by results:

Row | inhibition [1] | inhibition [2] | inhibition [3] | inhibition [4] | SMILES | IC50 (HeLa) | IC50 (K562) | IC50 (MCF7) | IC50 (HCT-15) | IC50 (DU-145)
17 | inactive | 5.1% | 59.8% | 40.4% | Cc1ccsc1-c1cc(-c2ccc(Cl)o2)cc(-c2ccc(Cl)cc2)n1 | 29.3 µM | 15.6 µM | 15.3 µM | 30.3 µM | 21.9 µM
18 | inactive | 5.4% | 59.9% | 36.4% | Cc1ccsc1-c1cc(-c2ccoc2)cc(-c2ccco2)n1 | 30.5 µM | 23.3 µM | 18.2 µM | 0.64 µM | 30.4 µM
19 | 10.6% | 85.9% | 33.8% | 8.1% | Cc1ccsc1-c1cc(-c2ccoc2)cc(-c2ccc(Cl)cc2)n1 | 17.4 µM | 19.6 µM | 20.3 µM | 2.99 µM | 20.1 µM
20 | inactive | 2% | 60.8% | 40.9% | Clc1ccc(-c2cc(-c3ccoc3)cc(-c3cccnc3)n2)s1 | 20 µM | 18.7 µM | 3.48 µM | 0.72 µM | 18.5 µM
21 | inactive | 5.9% | 51.5% | 35.7% | Cc1ccsc1-c1cc(-c2ccc(Cl)o2)cc(-c2cccc(Cl)c2)n1 | 24.8 µM | 13.4 µM | 18.8 µM | 26.4 µM | 20.5 µM
22 | inactive | 21.4% | 57.2% | 25.5% | Cc1ccsc1-c1cc(-c2ccc(Cl)o2)cc(-c2cccnc2)n1 | > 50 µM | 12.3 µM | 5.81 µM | > 50 µM | 30.8 µM
23 | inactive | 7.8% | 61.1% | 30.7% | Cc1ccsc1-c1cc(-c2ccc(Cl)o2)cc(-c2ccco2)n1 | 22.2 µM | 10.6 µM | 5.57 µM | 26.3 µM | 27.3 µM
24 | inactive | 1% | 56.3% | 17.8% | Cc1ccsc1-c1cc(-c2ccco2)cc(-c2ccc(Cl)cc2)n1 | 24.5 µM | 20.7 µM | 0.89 µM | 0.71 µM | 26.7 µM
25 | inactive | 2% | 33.2% | 3.5% | Cc1ccsc1-c1cc(-c2ccco2)cc(-c2ccccc2Cl)n1 | 24 µM | 25.4 µM | 14.2 µM | 0.54 µM | 29.9 µM
